In ChEMBL document CHEMBL5038583, “Highly Potent and Selective Butyrylcholinesterase Inhibitors for Cognitive Improvement and Neuroprotection” (J Med Chem, 2021):
Calls of active or inactive are those of the source. The rule behind the calls is not given here.

Key:
[1] = Effective permeability of the compound in pH 7.4 PBS/EtOH (70:30) at 100 ug/ml incubated for 18 hrs by PAMPA-BBB assay; format: ADME; details: dose 100 µg/ml, read-out: Peff
Summary of the method: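 PAMPA-BBB with porcine brain lipid in dodecane (20 mg/mL) on PVDF filter. Donor holds compound at 100 μg/mL final (from 5 mg/mL DMSO stock) in PBS pH 7.4/EtOH 70:30; acceptor holds the same buffer. Incubated 18 h at 25 °C; donor and acceptor concentrations by UV at five wavelengths. Four wells, at least three runs, nine permeability standards; mean ± SD.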

[2] = Toxicity in ICR mouse assessed as increase in body weight administered for 14 days and measured daily; details: in vivo, 15 mg/kg, 336 h
Cholinesterase [3] = target: Cholinesterase (Homo sapiens, UniProt P06276); assay: Inhibition of human serum BChE using butyrylthiocholine iodide as substrate preincubated for 20 mins followed by substrate addition and measured after 2 mins by DTNB-reagent based Ellman's method
Summary of the method: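 hBChE at 0.015 units/mL with DTNB in phosphate buffer pH 8.0, preincubated 20 min at room temperature with at least six concentrations (10⁻⁴−10⁻⁹). Butyrylthiocholine iodide (0.075 M solution) added; A412 read after 2 min at 25 °C. IC50 from % activity vs log concentration; triplicates in at least three runs.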

[4] = Hepatotoxicity in ICR mouse assessed as change in alanine aminotransferase activity at 1 g/kg, ig administered daily for 14 days measured upto 36 hrs post-administration; format: toxicity; details: in vivo, po, 1000 mg/kg, 336 h, time 14 day
Summary of the method: (§1)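 Heparinized serum from ICR mice taken at 8, 22 and 36 h after oral compound or saline control; AST and ALT activities measured.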

L02 = assay: Cytotoxicity against human L02 cells assessed as survival rate at 100 uM incubated for 24 hrs by MTT assay; format: functional
Summary of the method: (§2)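 Cells seeded at 1 × 10⁴/well in DMEM with 10% FBS and left overnight, then given compound (DMSO stock diluted in DMEM) for 24 h at 37 °C. MTT added for 4 h, formazan dissolved in DMSO, absorbance read at 492 nm. Viability taken as OD treated/OD DMEM × 100%; IC50 from three independent experiments, mean SD.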

Mus musculus [5] = assay: Antialzheimer activity in ICR mouse assessed as reduction in scopolamine-induced cognitive impairment at 30 mg/kg, ig administered for 10 consecutive days by Morris water maze test; format: functional, organism-based; details: time 10.0 day
Summary of the method: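 Male ICR mice (8−10 weeks, 18−20 g), n = 8 per group. Compound at 15 or 30 mg/kg intragastric in DMSO/saline (10:90), given 30 min before scopolamine 3 mg/kg i.p., for 10 consecutive days; tacrine 15 mg/kg as reference. Morris water maze: 5 days of training, probe trial on day 6 with platform removed. Escape latency and trajectory recorded; mean ± SD.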

[6] = Acute toxicity in ICR mouse assessed as abnormal behaviour at 1 g/kg, ig administered […]; details: in vivo, po, 1000 mg/kg
Summary of the method: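 Single dose of 1 g/kg given intragastrically on day 1 to overnight-fasted mice (15−18 g), suspended in 5% DMSO, 40% PEG 400, 55% saline. Male and female groups (n = 9), with vehicle controls. Death, daily behaviour and body mass followed over the next 2 weeks.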

BV-2 [7] = assay: Cytotoxicity against mouse BV-2 cells assessed as survival rate at 100 uM incubated for 24 hrs by MTT assay; format: functional; summary of the method: as §2
[8] = Hepatotoxicity in ICR mouse assessed as morphological changes in liver at 1 g/kg, ig administered daily for 14 days analysed after 22 hrs post-administration by hematoxylin and eosin staining based analysis; format: toxicity, tissue-based; details: in vivo, po, 1000 mg/kg, 336 h, time 14 day
Summary of the method: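 Liver from male mice taken 22 h after compound or vehicle; hematoxylin−eosin staining, viewed at ×100.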

[9] = Metabolic stability in human liver microsomes assessed as half life at 1 uM measured upto 45 mins in presence of NADPH by LC/MS/MS analysis; format: ADME, Microsome
Summary of the method: (§3)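 Human liver microsomes 0.5 mg/mL, compound 1 μM final, NADPH 2 mM, at 37 °C. Reactions stopped at 0, 5, 15, 30 and 45 min with acetonitrile containing imipramine internal standard. LC/MS/MS quantitation relative to 0 min; initial rates used for t1/2 and intrinsic clearance; ketanserin as assay control. Mean of two independent experiments.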

Mus musculus [10] = assay: Anti-alzheimer activity in amyloid beta(1 to 42)-induced ICR mouse model of cognitive impairment assessed as reduction in escape latency time at 15 mg/kg, ig administered at days 2 to 14 by Morris water maze test; format: functional
Summary of the method: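 Mouse model by icv oligomerized Aβ1-42 (10 μg/mouse, aggregated 24 h at 37 °C in saline) on day 1; 15 mg/kg ig on days 2−14, n = 8. Morris water maze training on days 9−13, probe trial day 14, escape latency and track recorded. Mean SD.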

PC-12 [11] = assay: Cytotoxicity against rat PC-12 cells assessed as survival rate at 10 uM incubated for 24 hrs by MTT assay; format: functional; summary of the method: as §2
HepG2 [12] = assay: Cytotoxicity against human HepG2 cells assessed as survival rate at 100 uM incubated for 24 hrs by MTT assay; format: functional; summary of the method: as §2
Mus musculus [13] = assay: Anti-alzheimer activity in amyloid beta(1 to 42)-induced ICR mouse model of cognitive impairment assessed as simplification of trajectories at 15 mg/kg, ig administered at days 2 to 14 by Morris water maze test; format: functional, organism-based
Summary of the method: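 ICR mice, n = 8 per group. Aggregated Aβ1-42 (5 mM DMSO stock incubated 24 h at 37 °C in saline at 2 mg/mL) given 10 μg per mouse icv on day 1; saline icv for sham. Compound 15 mg/kg intragastric on days 2−14; donepezil reference. Morris water maze training days 9−13, probe trial day 14; tracks recorded; mean ± SD.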

[14] = Metabolic stability in human liver microsomes assessed as intrinsic clearance at 1 uM measured upto 45 mins in presence of NADPH by LC/MS/MS analysis; format: ADME, Microsome; details: read-out: CLH; summary of the method: as §3
[15] = Hepatotoxicity in ICR mouse assessed as change in aspartate aminotransferase activity at 1 g/kg, ig administered daily for 14 days measured upto 36 hrs post-administration; format: toxicity; details: in vivo, po, 1000 mg/kg, 336 h, time 14 day; summary of the method: as §1
Mus musculus [16] = assay: Anti-alzheimer activity in amyloid beta(1 to 42)-induced ICR mouse model of cognitive impairment assessed as enhanced alternation performance by measuring total number of arm entries at 15 mg/kg, ig administered at days 2 to 14 and measured on day 15 by Y-maze test; format: functional
Summary of the method: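 Oligomerized Aβ1-42 (10 μg per mouse, icv) given on day 1; saline icv for sham. Dosing 15 mg/kg ig on days 2−14 (donepezil as positive control), n = 8. Spontaneous alternation read on day 15 in a three-arm grey PVC Y maze, arms at 120°. Mean SD.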

SH-SY5Y [17] = assay: Cytotoxicity against human SH-SY5Y cells assessed as survival rate at 100 uM incubated for 24 hrs by MTT assay; format: functional; summary of the method: as §2
Cholinesterase [18] = target: Cholinesterase (Equus caballus, UniProt P81908); assay: Inhibition of equine serum BChE using butyrylthiocholine iodide as substrate preincubated for 5 mins followed by substrate addition and measured after 2 mins by DTNB-reagent based Ellman's method
[19] = Acute toxicity in ICR mouse assessed as animal death at […]; details: in vivo, po, 1000 mg/kg, 336 h
SH-SY5Y [20] = assay: Cytotoxicity against human SH-SY5Y cells assessed as reduction in cell viability incubated for 24 hrs by MTT assay; format: functional, cell-based; summary of the method: as §2
HepG2 [21] = assay: Cytotoxicity against human HepG2 cells assessed as reduction in cell viability incubated for 24 hrs by MTT assay; format: functional, cell-based; details: HepG2, 24 h; summary of the method: as §2
PC-12 [22] = assay: Cytotoxicity against rat PC-12 cells assessed as reduction in cell viability incubated for 24 hrs by MTT assay; format: functional, cell-based; details: PC-12, 24 h; summary of the method: as §2
SH-SY5Y [23] = assay: Cytotoxicity against human SH-SY5Y cells assessed as survival rate at 2.5 uM incubated for 24 hrs by MTT assay; format: functional; summary of the method: as §2
PC-12 [24] = assay: Cytotoxicity against rat PC-12 cells assessed as survival rate at 2.5 uM incubated for 24 hrs by MTT assay; format: functional; summary of the method: as §2
BV-2 [25] = assay: Anti-inflammatory activity against mouse BV-2 cells assessed as blocked of LPS-induced increased ROS production by measuring green fluorescence preincubated for 1 hr by DCFH-DA staining based fluorescence microscopy; format: functional, cell-based
Summary of the method: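 BV2 cells seeded at 1 × 10⁴ per well and grown 24 h at 37 °C. Compounds at various concentrations for 1 h, then LPS 2.5 μg/mL for 24 h. Washed in PBS, loaded with DCFH-DA 5 μM (final) for 30 min, washed three times. Intracellular ROS taken as green fluorescence intensity by inverted fluorescence microscopy, exposure fixed at 10.2 ms.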

SH-SY5Y [26] = assay: Neuroprotective activity against amyloid beta (1 to 42)-induced cytotoxicity in human SH-SY5Y cells at 2.5 uM pretreated for 2 hrs followed by amyloid beta (1 to 42) stimulation and measured after 24 hrs by MTT assay; format: functional, cell-based; details: time 26.0 hrs
Summary of the method: (§4)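 SH-SY5Y cells seeded at 5000 per well and grown 24 h. Pretreated 2 h with compound (2.5 or 10 μM, diluted in DMEM from 10⁻¹ M DMSO stock), then H₂O₂ 200 μM, glutamate 20 mM or aggregated Aβ1-42 15 μM for 24 h. MTT added for 4 h, formazan dissolved in DMSO, absorbance read at 492 nm. Viability relative to untreated control; mean ± SEM, n = 3.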

SH-SY5Y [27] = assay: Neuroprotective activity against amyloid beta (1 to 42)-induced cytotoxicity in human SH-SY5Y cells at 10 uM pretreated for 2 hrs followed by amyloid beta (1 to 42) stimulation and measured after 24 hrs by MTT assay; format: functional, cell-based; details: time 26.0 hrs; summary of the method: as §4
SH-SY5Y [28] = assay: Neuroprotective activity against H2O2-induced cytotoxicity in human SH-SY5Y cells pretreated for 2 hrs followed by H2O2 stimulation and measured after 24 hrs by MTT assay; format: functional, cell-based; details: dose 2.5-10 µM, time 26.0 hrs; summary of the method: as §4
SH-SY5Y [29] = assay: Neuroprotective activity against glutamate-induced cytotoxicity in human SH-SY5Y cells at 10 uM pretreated for 2 hrs followed by glutamate stimulation and measured after 24 hrs by MTT assay; format: functional, cell-based; details: time 26.0 hrs; summary of the method: as §4

Sequence of Cholinesterase (Homo sapiens, UniProt P06276) (P06276 whole entry): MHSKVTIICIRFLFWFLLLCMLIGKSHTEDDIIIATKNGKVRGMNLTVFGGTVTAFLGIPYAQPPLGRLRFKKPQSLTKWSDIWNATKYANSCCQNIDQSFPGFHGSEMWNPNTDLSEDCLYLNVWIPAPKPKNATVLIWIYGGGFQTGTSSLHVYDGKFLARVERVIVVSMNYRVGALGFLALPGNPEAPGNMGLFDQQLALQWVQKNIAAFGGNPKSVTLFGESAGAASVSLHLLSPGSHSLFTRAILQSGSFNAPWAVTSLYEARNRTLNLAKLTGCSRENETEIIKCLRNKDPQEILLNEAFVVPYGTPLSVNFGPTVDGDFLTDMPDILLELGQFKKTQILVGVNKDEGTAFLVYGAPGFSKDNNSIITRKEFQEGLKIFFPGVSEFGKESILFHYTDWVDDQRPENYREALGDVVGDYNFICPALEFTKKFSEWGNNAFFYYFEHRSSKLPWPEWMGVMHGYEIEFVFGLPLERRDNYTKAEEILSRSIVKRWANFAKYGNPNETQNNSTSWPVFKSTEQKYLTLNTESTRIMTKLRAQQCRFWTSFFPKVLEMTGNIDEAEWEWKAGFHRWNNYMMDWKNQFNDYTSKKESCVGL
Sequence of Cholinesterase (Equus caballus, UniProt P81908) (P81908 whole entry): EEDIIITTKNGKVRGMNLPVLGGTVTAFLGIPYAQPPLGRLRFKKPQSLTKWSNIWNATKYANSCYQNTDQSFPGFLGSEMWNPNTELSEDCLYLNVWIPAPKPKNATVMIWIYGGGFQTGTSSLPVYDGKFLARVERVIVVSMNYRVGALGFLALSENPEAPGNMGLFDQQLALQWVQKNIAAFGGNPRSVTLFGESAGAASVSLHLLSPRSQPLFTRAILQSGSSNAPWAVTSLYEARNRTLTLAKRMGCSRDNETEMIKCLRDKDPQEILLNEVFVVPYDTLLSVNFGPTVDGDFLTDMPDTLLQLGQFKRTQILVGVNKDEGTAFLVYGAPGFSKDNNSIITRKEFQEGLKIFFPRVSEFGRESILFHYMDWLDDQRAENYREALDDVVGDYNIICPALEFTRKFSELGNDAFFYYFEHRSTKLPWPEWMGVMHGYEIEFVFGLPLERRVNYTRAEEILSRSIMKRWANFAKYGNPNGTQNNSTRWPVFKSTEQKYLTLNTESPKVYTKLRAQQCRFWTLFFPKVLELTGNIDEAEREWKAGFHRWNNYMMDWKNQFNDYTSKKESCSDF

| Structure (SMILES) | Papp at 18 h, 100 ug/ml [1] [×10⁻⁶ cm/s] | Activity [2] | IC50 (Cholinesterase [3]) [nM] | Activity [4] | Activity (L02) [%] | Activity (Mus musculus [5]) | Activity [6] | Activity (BV-2 [7]) [%] | Activity [8] | half-life at 1 µM [9] [min] | Activity (Mus musculus [10]) | Activity (PC-12 [11]) [%] | Activity (HepG2 [12]) [%] | Activity (Mus musculus [13]) | CLint scaled at 1 µM [14] [mL/min/kg] | Activity [15] | Activity (Mus musculus [16]) | Activity (SH-SY5Y [17]) [%] | IC50 (Cholinesterase [18]) [nM] | Activity [19] | also measured |
| --- | --- | --- | --- | --- | --- | --- | --- | --- | --- | --- | --- | --- | --- | --- | --- | --- | --- | --- | --- | --- | --- |
| Nc1nonc1-c1nc2ccccc2n1CC(=O)Nc1ccc(Br)c2ccccc12 | 11.7 | Toxic | 32 | Non-Toxic | 86.55 | Active | Non-Toxic | 55.66 | Non-Toxic | 32.2 | Active | 52.21 | 73.24 | Active | 54 | Non-Toxic | Active | 62.37 | 6 | Non-Toxic |  |
| Cc1ccc2cc(NC(=O)Cn3c(-c4nonc4N)nc4ccccc43)ccc2n1 |  |  |  |  | 61.49 |  |  | 59.79 |  |  |  |  |  |  |  |  |  |  |  |  | IC50 (SH-SY5Y [20]): 35100 nM; IC50 (HepG2 [21]): 17300 nM; IC50 (PC-12 [22]): 91500 nM |
| Nc1nonc1-c1nc2ccccc2n1CC(=O)Nc1cccc2ccccc12 |  |  | 22 |  | 73.52 |  |  | 82.9 |  |  |  |  |  |  |  |  |  |  | 44 |  | Activity (SH-SY5Y [23]): 40.84%; IC50 (HepG2 [21]): 5050 nM; Activity (PC-12 [24]): 44.44% |
| Nc1nonc1-c1nc2ccccc2n1CC(=O)Nc1cccc([N+](=O)[O-])c1 | 12.4 | Toxic | 25 | Non-Toxic | 87.01 | Active | Non-Toxic | 94.23 | Non-Toxic | 47.5 | Active | 58.34 | 75.46 | Active | 36.6 | Non-Toxic | 68.67% | 82.67 | 31 | Non-Toxic | Activity (BV-2 [25]): Active; Activity (SH-SY5Y [26]): Active; Activity (SH-SY5Y [27]): Active; Activity (SH-SY5Y [28]): Dose-Dependent Effect; Activity (SH-SY5Y [29]): Active |
